Screening results (PubChem BioAssay)
Only a selection was taken, and hits are over-represented in it overall.
Fibroblast inh = antiproliferative effect on LL 47 fibroblasts – human, LL 47 cells, CellTiter-Glo luminescence, primary screen. LL 47 human lung fibroblast viability, ATP luminescence; active compounds read low. viability, % at 10 µM. 1.1% of 85,000 active. AID 719, 2007;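 active = viability at or below 50% in the single dose screen; inactive = viability above 50%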;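 note: compound exposure lasted 72 h before the ATP readout; 100% = median luminescence of untreated cell-only wells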
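Benchmarks: Cell-only wells, no compound | Test system: LL 47 human lung fibroblasts, passage 12 or lower | Input: 1,150 cells/well | Measured by: CellTiter-Glo luminescence measuring cellular ATP | Medium: IMEM, 15% FBS supplement | Schedule: Overnight attachment after seeding, then 72 h compound exposure at 37 °C | Doses: Compound addition at 0.1% DMSO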
HUVEC prolif 384 = inhibitors of HUVEC proliferation, primary screen, cell-based, 384-well. CellTiter-Glo luminescence, 72 h; active compounds read low. viability, % at 10 µM (by protocol). 1.1% of 86,000 active;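 active = viability at or below 30%; inactive = viability above 30%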;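 note: 100% = median luminescence of DMSO-only cell control wells on each plate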
H69AR growth 86K = proliferation blockers of H69AR lung cancer cells, primary screen, cell-based, human, 86K library; 6% of 85,000 active; viability, % at 10 µM; AID 598, 2007; H69AR lung tumor viability, ATP luminescence, 72 h; active compounds read low;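 active = viability at or below 40%; inactive = viability above 40%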;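 note: multidrug resistant small cell line overexpressing MRP-1 efflux transporter; 100% = mean luminescence of untreated control wells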
PTEN del growth = growth suppression of PTEN-null HCT116, primary screen, cell-based, CellTiter-Glo. HCT116 PTEN-null viability, 60 h; active compounds read low. viability, % at 10 µM. 1.2% of 140,000 active;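 active = viability at or below a set limit, 4 SD under the median of all tested compounds, cut at about 3.7% in these data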;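 note: PTEN knockout HCT116 line with beta catenin targeted HCT116 as companion control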
HCT116 bCat-KO = primary screen for growth suppressors in beta-catenin knockout HCT116 cells (colon tumor, human). HCT116 beta-catenin knockout viability, CellTiter-Glo, 60 h; active compounds read low. viability, % at 10 µM. 1.5% of 140,000 active;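 active = viability at or under a set limit, the compound median less 4 SD, cut at about 6% in these data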;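 note: 0% = Hyamine 1622 control at 20 µM and 100% = untreated cell control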
An asterisk follows results filed as active.

CCSc1nnc(C)c(=O)n1COC(=O)c1ccc(S(=O)(=O)N2CCCC2)cc1 was read as PTEN del growth 99.2 and HCT116 bCat-KO 89.9.
Screening Cc1ccc(Nc2nnc(SCC(=O)NCCN3C(=O)CSC3=O)s2)cc1 returned PTEN del growth 91.3 and HCT116 bCat-KO 91.4.
Screening Cc1cccc(-c2nc(CSCC(=O)N3CCN(Cc4ccc5c(c4)OCO5)CC3)c(C)o2)c1 returned Fibroblast inh 94.7, HUVEC prolif 384 88.0, H69AR growth 86K 33.3*, PTEN del growth 17.9 and HCT116 bCat-KO 12.1.
For N#CCSc1nc2ccccc2c2nc3ccccc3n12 the results were PTEN del growth 8.8 and HCT116 bCat-KO 5.8*.
Screening COc1cc(CNCc2ccccn2)ccc1OCc1ccc(Cl)cc1Cl returned PTEN del growth 3.5* and HCT116 bCat-KO 2.4*.
`CCOC(=O)c1c(CN2CCN(C)CC2)oc2ccc(OC)cc12` gave Fibroblast inh 105.3, HUVEC prolif 384 92.3, H69AR growth 86K 88.4, PTEN del growth 96.8 and HCT116 bCat-KO 97.7.
COC(=O)c1ccccc1NC(=O)c1c(O)c2cccc3c2n(c1=O)CCC3 was read as Fibroblast inh 104, HUVEC prolif 384 116 and H69AR growth 86K 105.
`O=C(c1ccccc1)c1c[nH]cc1-c1ccccc1` gave Fibroblast inh 96.5, HUVEC prolif 384 94.2, H69AR growth 86K 92.5, PTEN del growth 87.4 and HCT116 bCat-KO 97.1.
`CCc1c(C)c(C#N)c2nc3ccccc3n2c1NCCN(C)C` gave Fibroblast inh 103.7, HUVEC prolif 384 102.7, H69AR growth 86K 50.5, PTEN del growth 101.5 and HCT116 bCat-KO 89.5.
CCCCOc1ccc(-c2nc(SCC(N)=O)n[nH]2)cc1 was read as Fibroblast inh 111.3, HUVEC prolif 384 97.8, H69AR growth 86K 88.6, PTEN del growth 98.4 and HCT116 bCat-KO 98.8.
For CCc1ccc(Nc2nnc(SC3CCOC3=O)s2)cc1 (centres undefined) the results were PTEN del growth 103.2 and HCT116 bCat-KO 93.8.
Screening CCOC(=O)[C@@H]1C(c2c(OC)cc(OC)cc2OC)=NO[C@@H]1C(=O)OCC returned PTEN del growth 94.6 and HCT116 bCat-KO 89.8.
CCN(CC)S(=O)(=O)c1ccc(NC(=O)COC(=O)CCc2cc(OC)c(OC)c(OC)c2)cc1 was read as PTEN del growth 90.0 and HCT116 bCat-KO 90.1.
`CCOC(=O)c1[nH]c(C)c(C(=O)Nc2ccc(F)cc2)c1C` gave Fibroblast inh 98.7, HUVEC prolif 384 99.7, H69AR growth 86K 84.5, PTEN del growth 101.7 and HCT116 bCat-KO 99.4.
For CC(C)Cn1c(C(C)C)nc([N+](=O)[O-])c1S(=O)(=O)c1ccc(F)cc1 the results were PTEN del growth 2.4* and HCT116 bCat-KO 2.1*.
Screening Cc1ccc(S(=O)(=O)c2c(C)nn(C(C)(C)C)c2OC(=O)c2ccco2)cc1 returned Fibroblast inh 109.0, HUVEC prolif 384 13.7*, H69AR growth 86K 53.7, PTEN del growth 120.9 and HCT116 bCat-KO 92.8.
Screening C[C@H](CO)NC(=O)[C@@H]1C[C@H]1[C@@H](NP(=O)(c1ccccc1)c1ccccc1)c1ccccc1 returned PTEN del growth 93.0 and HCT116 bCat-KO 87.9.
Screening CN(CCC#N)C(=O)COC(=O)c1c2c(nc3ccccc13)/C(=C/c1ccco1)CC2 returned PTEN del growth 60.1 and HCT116 bCat-KO 69.5.
For COc1cc(NC(=O)CC2NCCNC2=O)cc(OC)c1 (centres undefined) the results were PTEN del growth 107.2 and HCT116 bCat-KO 100.8.
`O=C(Nc1ccc(N2CCOCC2)c(Cl)c1)c1c(F)c(F)c(F)c(F)c1F` gave Fibroblast inh 87.1, HUVEC prolif 384 89.8, H69AR growth 86K 32.4*, PTEN del growth 26.2 and HCT116 bCat-KO 19.8.
`CCOc1ccc(Br)cc1C1C(C(=O)OC)=C(N)Oc2cc(N(C)C)ccc21` (centres undefined) gave Fibroblast inh 57.2, HUVEC prolif 384 45.8, H69AR growth 86K 25.4*, PTEN del growth 14.2 and HCT116 bCat-KO 17.1.
`CCCCN1C(=O)C(NC(C)=O)c2cc(Br)ccc21` (centres undefined) gave Fibroblast inh 100.4, HUVEC prolif 384 94.8, H69AR growth 86K 24.5*, PTEN del growth 65.4 and HCT116 bCat-KO 62.1.
Cn1c(=O)cc(OCC(=O)NCCCN2CCN(c3cccc(Cl)c3)CC2)c2ccccc21 was read as Fibroblast inh 82.4, HUVEC prolif 384 74.7, H69AR growth 86K 49.1, PTEN del growth 15.6 and HCT116 bCat-KO 12.6.
CCOC(=O)N1CCC(NC(=O)C2CCC(CNS(=O)(=O)c3ccc(OC)cc3)CC2)CC1 (centres undefined) was read as HUVEC prolif 384 73.3, H69AR growth 86K 6.0*, PTEN del growth 95.1 and HCT116 bCat-KO 92.2.
CC(=O)c1cnc(N(C)C)s1 was read as Fibroblast inh 100.5, HUVEC prolif 384 98.0, H69AR growth 86K 94.0, PTEN del growth 91.3 and HCT116 bCat-KO 92.4.
`COCCNC(=O)CSc1nnc(CCCN2C(=O)c3cccc4cccc(c34)C2=O)n1-c1ccccc1` gave PTEN del growth 91.1 and HCT116 bCat-KO 90.0.
For CC[n+]1cc(-c2ccccc2)nc(N2CCOCC2)n1 the results were Fibroblast inh 99.3, HUVEC prolif 384 27.4*, H69AR growth 86K 91.2, PTEN del growth 77.7 and HCT116 bCat-KO 74.7.
For CCCCOc1ccc(-c2nc(=S)[nH][nH]2)cc1 the results were Fibroblast inh 106.2, HUVEC prolif 384 80.1, H69AR growth 86K 19.1*, PTEN del growth 103.8 and HCT116 bCat-KO 101.1.
For COc1ccc(NC(=O)Cn2nnc(C(=O)NCc3ccccc3)c2N)cc1Cl the results were Fibroblast inh 93.8, HUVEC prolif 384 69.8, H69AR growth 86K 27.6*, PTEN del growth 62.3 and HCT116 bCat-KO 54.2.
For CCC(C)NC(=O)c1cc(Sc2nnc(C)s2)nc2ccccc12 (centres undefined) the results were PTEN del growth 86.6 and HCT116 bCat-KO 96.4.
CCn1c(=N)n(CC(O)COc2cccc(C)c2)c2ccccc21 (centres undefined) was read as Fibroblast inh 71.5, HUVEC prolif 384 87.3, H69AR growth 86K 76.3, PTEN del growth 39.7 and HCT116 bCat-KO 31.8.
For COc1ccc2c(c1)c1nc3ccccc3nc1n2CC(=O)OC(C)C the results were Fibroblast inh 38.7*, HUVEC prolif 384 56.8, H69AR growth 86K 18.5*, PTEN del growth 3.7* and HCT116 bCat-KO 2.3*.
